Laboratory results published in ChEMBL document CHEMBL1123548 (J Med Chem, 1986).

Legend:
Adenosine receptor A2a = Adenosine receptor A2a (Cavia porcellus, UniProt P46616); assay: Compound was evaluated for its ability to antagonise cyclic [3H]AMP accumulation in [3H]adenine-labeled guinea pig cerebral cortical slices.; format: functional
Adenosine receptor A1 = biological target: T1, Adenosine receptor A1 (Rattus norvegicus, UniProt P25099); assay: Ability to inhibit binding of 1 nM [3H]cyclohexyladenosine to adenosine A1 receptor in rat cerebral cortical membranes; format: cell membranes, Membrane
T1 sequence (P25099 whole entry): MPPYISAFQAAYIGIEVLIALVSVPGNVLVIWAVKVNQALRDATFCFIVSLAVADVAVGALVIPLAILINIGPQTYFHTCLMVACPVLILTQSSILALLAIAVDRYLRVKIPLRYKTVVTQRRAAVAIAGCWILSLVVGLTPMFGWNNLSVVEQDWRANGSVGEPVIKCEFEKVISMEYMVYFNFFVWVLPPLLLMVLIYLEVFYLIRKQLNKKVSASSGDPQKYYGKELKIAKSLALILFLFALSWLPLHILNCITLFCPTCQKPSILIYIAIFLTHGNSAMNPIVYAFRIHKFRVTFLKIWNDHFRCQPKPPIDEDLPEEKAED
How it was run: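 Displacement of 1 nM N6-[3H]cyclohexyladenosine from A1 sites in rat cerebral cortical membranes by a range of xanthine concentrations. Each point was run in triplicate in at least two separate experiments. IC50 was determined and converted to Ki. Values are mean ± SEM of two to five determinations.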

Cavia porcellus = species on record: Cavia porcellus; assay: Selectivity was expressed as the ratio is Ki of adenosine A1 receptor to that of adenosine A2 receptor
[1] = biological target: Adenosine receptor A1 (Rattus norvegicus) (UniProt P25099); assay: Inactive Selectivity was expressed as the ratio is Ki of A1-[…]

Adenosine receptor A2a, sequence (P46616 whole entry): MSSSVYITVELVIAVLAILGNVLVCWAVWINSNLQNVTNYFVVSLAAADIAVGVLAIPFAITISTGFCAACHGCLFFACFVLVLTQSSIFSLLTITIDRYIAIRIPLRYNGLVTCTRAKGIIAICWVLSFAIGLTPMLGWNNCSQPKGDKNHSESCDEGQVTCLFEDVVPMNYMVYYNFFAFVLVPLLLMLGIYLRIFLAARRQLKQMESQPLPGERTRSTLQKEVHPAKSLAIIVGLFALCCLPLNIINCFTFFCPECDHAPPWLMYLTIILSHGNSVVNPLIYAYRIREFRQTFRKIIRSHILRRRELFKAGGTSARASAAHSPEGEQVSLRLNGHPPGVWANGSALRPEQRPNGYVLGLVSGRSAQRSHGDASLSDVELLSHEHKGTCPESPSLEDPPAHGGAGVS

Structure (SMILES)	Ki (Adenosine receptor A2a)	Ki (Adenosine receptor A1)	Selectivity ratio (Cavia porcellus)	Selectivity ratio [1]
C=CCn1c(=O)c2c(ncn2C)n(CC=C)c1=O	4 µM	18 µM	4.5	
CC(C)Cn1c(=O)n(C)c(=O)c2nc[nH]c21			0.9	
Cn1c(=O)n(CCO)c(=O)c2[nH]cnc21	50 µM	85 µM	1.7	
C=CCn1c(=O)c2nc[nH]c2n(CC=C)c1=O		10 µM	2	
CC(C)Cn1c(=O)n(C)c(=O)c2c1ncn2Cc1ccccc1	11 µM	9 µM	0.8	
CCn1c(=O)c2nc[nH]c2n(C)c1=O	5 µM	15 µM	3	
C=CCn1cnc2c1c(=O)n(C)c(=O)n2CC(C)C	8.5 µM	13 µM	1.5	
O=c1c2[nH]cnc2n(Cc2ccccc2)c(=O)n1Cc1ccccc1	14 µM	2 µM	0.14	
C#CCn1cnc2c1c(=O)n(CCC)c(=O)n2CCC	0.4 µM	0.6 µM	1.5	
CCCn1cnc2c1c(=O)n(C)c(=O)n2C	11 µM	21 µM		1.9
CCCn1c(=O)c2c(ncn2CCC)n(CCC)c1=O	1.4 µM	2.6 µM	1.9	
CC(C)Cn1c(=O)c2nc[nH]c2n(CC(C)C)c1=O		0.5 µM	0.3	
CC(C)Cn1c(=O)n(C)c(=O)c2c1ncn2C	7 µM	19 µM	2.7	
CCCn1c(=O)c2c(ncn2Cc2ccccc2)n(CCC)c1=O	1.5 µM	1 µM	0.7	
CCCn1c(=O)c2c(ncn2C)n(CCC)c1=O	1.2 µM	7 µM	5.8	
C=CCn1cnc2c1c(=O)n(CCC)c(=O)n2CCC	0.7 µM	1.9 µM	2.7	

Structure (SMILES)	Ki (Adenosine receptor A2a)	Ki (Adenosine receptor A1)	Selectivity ratio (Cavia porcellus)	Selectivity ratio [1]
C=CCn1c(=O)c2c(ncn2C)n(C)c1=O	6.5 µM	47 µM	7.2	
CC(C)n1c(=O)n(C)c(=O)c2[nH]cnc21	6 µM	12 µM	2	
C#CCn1cnc2c1c(=O)n(C)c(=O)n2C	4.1 µM	12 µM	2.9	
CCCn1cnc2c1c(=O)n(C)c(=O)n2CC(C)C	11 µM	13 µM	1.2	
C#CCn1c(=O)c2c(ncn2C)n(C)c1=O	6 µM		7.5	
CC(=O)OCCn1cnc2c1c(=O)n(C)c(=O)n2C	68 µM	40 µM	0.6	
C=CCn1cnc2c1c(=O)n(C)c(=O)n2C	10 µM	33 µM	3.3	
CCCn1c(=O)n(C)c(=O)c2c1ncn2C	9 µM	24 µM	2.7	
CCCn1c(=O)c2nc[nH]c2n(CCC)c1=O			0.3	
Cn1c(=O)c2c(ncn2CCO)n(C)c1=O [ETOFYLLINE]	135 µM	105 µM	0.8	
CCn1c(=O)c2nc[nH]c2n(CC)c1=O	3 µM	3.3 µM	1.1	
Cn1c(=O)c2c(ncn2Cc2ccccc2)n(C)c1=O	14 µM	6 µM	0.4	
CCCn1c(=O)c2c(ncn2C)n(C)c1=O	5 µM	38 µM	9.5	
Cn1c(=O)c2nc[nH]c2n(CCO)c1=O	80 µM	60 µM	0.8	
Cn1c(=O)c2c(ncn2CCCl)n(C)c1=O [7-CHLOROETHYLTHEOPHYLLINE]	4.5 µM	8 µM	1.8	
C#CCn1cnc2c1c(=O)n(C)c(=O)n2CC(C)C	2.8 µM	3.1 µM	1.1	
